# According to PMC3880617 (Journal of medicinal chemistry, 2013):
# Experiments:
# [1] = Stability in solution by 31P{1H} NMR in deuterated solvents; type: physicochemical
# [2] = tested on: human breast cancer cell line MCF7; conditions: read-out: IC50 MCF7; cisplatin dissolved in H2O; ref [18]; cited from earlier work
# [3] = tested on: A2780cisR (cisplatin resistant variant of A2780); conditions: read-out: IC50 A2780cisR; cisplatin dissolved in H2O; ref [18]; cited from earlier work
# [4] = tested on: human ovarian cancer A2780 cell line; conditions: read-out: IC50 A2780; cisplatin dissolved in H2O; ref [18]; cited from earlier work
# plasmid (pBR322) DNA = experiment: Electrophoresis mobility shift assay with plasmid DNA; type: binding; conditions: metal/DNAbp ratios 0.25-2.0; 37 °C, 20 h
# Outline: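 Supercoiled pBR322 (20 μg/mL) in 5 mM Tris/HCl, 50 mM NaClO4, pH 7.39, incubated with test compound at […] metal complex:DNAbp ratios for 20 h at 37 °C in the dark. Untreated DNA and cisplatin-DNA were the controls. Samples were run on 1% agarose in TAE for 1.5 h at 80 V and stained with GelRed for 30 min. Read-out: ratio at which the two plasmid forms coalesce.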
# [5] = tested on: non-tumorigenic human embryonic kidney cells HEK293T; conditions: read-out: IC50 HEK-293T; cisplatin dissolved in H2O; ref [18]; cited from earlier work
Molecule,half-life in d6-DMSO solution [1],IC50 [2] [µM],IC50 [3] [µM],IC50 [4] [µM],effect on electrophoretic mobility of pBR322 plasmid forms (plasmid (pBR322) DNA),IC50 [5] [µM]
[{Cp-P(Ph2)=NH-Ph}2Fe](AuCl4)2 [compound 4],weeks,,,,,
N.N.[Cl][Pt][Cl] [cisplatin],,20 ± 3,35 ± 7,1.9 ± 0.6,decrease in mobility of the CCC form and an increase in mobility of the OC form,11 ± 2.9
